SENP8 block-1: SENP8 (human) protease inhibition | Q96LD8 | recombinant SENP8, Nedd8 substrate fluorescence | inhibition, % at 20 µM | hit rate 0.64% among 360,000; in the data active means inhibition mostly above about 40%, no sharp cut-off; inactive means mostly below about 27%
SENP6 block: SENP6 protease inhibition; Q9GZR1; Recombinant SENP6 catalytic domain, aminoluciferin luminescence; inhibition, % at 10 µM; hit rate 1.8% among 330,000; AID 2599;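 active means inhibition above about 50% at the single tested dose, limit read from the data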;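 further: plate controls were DMSO wells with enzyme for no effect and DMSO wells lacking enzyme for full effect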
Target sequence (Q9GZR1 628-1112 limits assumed): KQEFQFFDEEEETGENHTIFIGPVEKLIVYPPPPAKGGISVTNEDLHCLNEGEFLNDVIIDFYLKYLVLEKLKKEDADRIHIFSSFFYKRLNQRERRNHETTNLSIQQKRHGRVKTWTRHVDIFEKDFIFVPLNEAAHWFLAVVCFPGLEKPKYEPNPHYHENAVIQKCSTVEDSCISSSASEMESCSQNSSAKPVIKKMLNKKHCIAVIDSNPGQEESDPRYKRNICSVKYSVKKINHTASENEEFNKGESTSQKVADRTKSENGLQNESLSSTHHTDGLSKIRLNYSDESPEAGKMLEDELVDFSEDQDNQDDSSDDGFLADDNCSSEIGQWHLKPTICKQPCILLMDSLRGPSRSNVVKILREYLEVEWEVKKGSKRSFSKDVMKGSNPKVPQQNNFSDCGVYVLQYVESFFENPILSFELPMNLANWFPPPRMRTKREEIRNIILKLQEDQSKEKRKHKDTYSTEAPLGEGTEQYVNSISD
SENP1 inh: SENP1 (human) catalytic domain inhibition; Q9P0U3; AID 624204; hit rate 0.21% among 360,000; inhibition, % at 10 µM; recombinant SENP1 catalytic domain, CyPet-SUMO1-YPet FRET cleavage;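 active means inhibition at least 30% at 10 µM, raw YFP signal under a set limit, fluorescence ratio 0.5 to 1.5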;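 further: 0% = enzyme with DMSO and 100% = no enzyme wells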
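System: Recombinant human SENP1 catalytic domain, His6-tagged | Incubation: Enzyme reaction for 50 min at room temperature, dark | Medium: Tris pH 8 with BME, BSA, NP40 and catalase | Also added: 25 nM SUMO1 FRET substrate | Compound: 10 µM single point, 0.5% DMSO | Measured by: FRET fluorescence in CFP and YFP emission channels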
SENP7 inh: blocks the human protease SENP7. hit rate 1.5% among 330,000. inhibition, % at 5 µM. recombinant SENP7, Z-RLRGG-aminoluciferin luminescence, 40 min;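 active means inhibition above about 50% at the single test dose, limit read from the data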;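 further: plate controls were DMSO with enzyme for no effect and no enzyme buffer wells for full effect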
Platelet DG rel: modulates dense granule release in human platelets. human platelet-rich plasma, SFLLRN dense granule ATP release, luminescence. inhibition, %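 (compounds screened at 7.5 µM in platelet-rich plasma)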. hit rate 0.22% among 300,000. AID 1663;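 active means mean replicate score, as percent of positive control, at or above 50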
SENP8 block-2: inhibitors of human SENP8 protease; inhibition, % at 10 µM; Q96LD8; hit rate 1.2% among 330,000; purified SENP8, Z-RLRGG-aminoluciferin cleavage, luminescence; in the data active means inhibition above about 50%
Active calls of the source: *. Most compounds without a hit are left out; they make up all but 2.6% or so of the library.

Results for COc1c2c(c(CCC(=O)O)c3c1C=CC(C)(C)O3)OC(C)(C)C=C2 ?
SENP8 block-1: 13; SENP1 inh: 0

How did Nc1nc(NCCO)nc(NC2CCCCC2)c1[N+](=O)[O-] do in these assays?
SENP8 block-1: 18; SENP6 block: -36; SENP1 inh: 1; SENP7 inh: -11; Platelet DG rel: -23; SENP8 block-2: -13

What do the screens show for `COc1ccc(S(=O)(=O)N(C)CC(=O)Nc2ccc3c(c2)OCO3)cc1OC`?
SENP8 block-1: 9; SENP6 block: -5; SENP1 inh: 0; SENP7 inh: 7; Platelet DG rel: 71*; SENP8 block-2: 2

How did CCOC(=O)C1=C(Cc2ccc(OC)cc2)C(=O)c2ccccc2C1=O do in these assays?
SENP8 block-1: -304; SENP1 inh: 40*

How did CCc1ccc(N=Nc2ccc(O)c3[nH]cnc23)cc1 do in these assays?
SENP8 block-1: 33; SENP6 block: 25; SENP1 inh: 76*; SENP7 inh: 31; SENP8 block-2: 28

What do the screens show for `O=c1/c(=C/c2ccccn2)sc2nc3ccccc3n12`?
SENP8 block-1: -42; SENP6 block: 84*; SENP1 inh: 23; SENP7 inh: 98*; Platelet DG rel: 26; SENP8 block-2: 79*

How did Cc1c(C)[n+](=O)c(C)c(C)n1[O-] do in these assays?
SENP8 block-1: 8; SENP1 inh: 1

What do the screens show for `O=C(OC(C(=O)NC1CCCC1)c1ccncc1)C1=Cc2ccccc2OC1` (stereo unspecified)?
SENP8 block-1: -55; SENP6 block: -12; SENP1 inh: 2; SENP7 inh: 3; Platelet DG rel: -1; SENP8 block-2: -10

Results for Cc1nc2c3cc(F)ccc3n(Cc3ccc(F)cc3)c2s1 ?
SENP8 block-1: -10; SENP6 block: 9; SENP1 inh: -21; SENP7 inh: -1; Platelet DG rel: -15; SENP8 block-2: -3

How did C=CCN=c1scc(-c2ccco2)n1/N=C/c1ccc(O)c(O)c1O do in these assays?
SENP8 block-1: 51*; SENP6 block: -10; SENP1 inh: 4; SENP7 inh: -5; Platelet DG rel: 11; SENP8 block-2: -8

Results for COc1ccc(-n2c(SCCNCCO)nc3sc4c(c3c2=O)CCCC4)cc1 ?
SENP8 block-1: 19; SENP6 block: -9; SENP1 inh: 1; SENP7 inh: 2; Platelet DG rel: 0; SENP8 block-2: 2

What do the screens show for `Nc1cccc(C(=O)OCC(=O)c2ccccc2)c1`?
SENP8 block-1: 10; SENP6 block: 68*; SENP1 inh: 3; SENP7 inh: 70*; Platelet DG rel: 10; SENP8 block-2: 55*

How did CCOc1ccc(/C=N/Nc2cc(C)nc(N3CCOCC3)n2)cc1 do in these assays?
SENP8 block-1: 26; SENP6 block: -20; SENP1 inh: 1; SENP7 inh: 2; Platelet DG rel: -32; SENP8 block-2: -3

What do the screens show for `CCOP(=O)(C1=C(O)C(=O)C(C(C)(C)C)=CC1=O)c1ccccc1` (stereo unspecified)?
SENP8 block-1: 87*; SENP1 inh: -5

How did Cc1ccc(NC2=C(NC(=O)c3ccccc3)C(=O)c3ccccc3C2=O)cc1Cl do in these assays?
SENP8 block-1: 62*; SENP6 block: 35; SENP1 inh: -1; SENP7 inh: 5; Platelet DG rel: 2; SENP8 block-2: 15

What do the screens show for `COc1cc(/C=C2\SC(=S)N(NC(C)=O)C2=O)ccc1OC(=O)c1ccco1`?
SENP8 block-1: 22; SENP6 block: 14; SENP1 inh: 20; SENP7 inh: -13; SENP8 block-2: 21

What do the screens show for `CCCn1nc(C(=O)NCC2COc3ccccc3O2)c2ccccc2c1=O` (stereo unspecified)?
SENP8 block-1: 19; SENP6 block: 8; SENP1 inh: 0; SENP7 inh: 5; SENP8 block-2: 6

How did COc1ccc(NC(=O)C(c2cc3ccccc3o2)n2c(=O)c(-c3cc4ccccc4[nH]3)nc3ccccc32)cc1 (stereo unspecified) do in these assays?
SENP8 block-1: -392; SENP1 inh: -22

What do the screens show for `Cc1ccc2c(c1)nnn2C1CCN(CC(=O)Nc2ccc(F)cc2)CC1`?
SENP8 block-1: 14; SENP6 block: -12; SENP1 inh: 2; SENP7 inh: -7; Platelet DG rel: -1; SENP8 block-2: -8

Results for CC(=O)N1CCc2cc(NC(=O)C3(C)CCN3Cc3ccccc3OC(F)F)ccc21 (stereo unspecified) ?
SENP8 block-1: 19; SENP1 inh: -3

What do the screens show for `O=C(O)COc1ccccc1/C=N/NC(=O)CSc1nnc(SCc2ccccc2)s1`?
SENP8 block-1: 22; SENP6 block: 56*; SENP1 inh: 2; SENP7 inh: 14; Platelet DG rel: 0; SENP8 block-2: 24

How did CC1CCC(=O)N(CCC#N)CC1 (stereo unspecified) do in these assays?
SENP8 block-1: 15; SENP6 block: -20; SENP1 inh: 2; SENP7 inh: -6; Platelet DG rel: 1; SENP8 block-2: -13

Results for CC(C)(C)OC(=O)CN1C(=O)S/C(=C\c2ccc(-c3cccc(C(=O)O)c3)o2)C1=O ?
SENP6 block: 78*; SENP7 inh: 9; Platelet DG rel: 2; SENP8 block-2: 68*

How did C=CCn1c(C)cc(C2=NNC(=NC(C)(C)C)SC2)c1C do in these assays?
SENP8 block-1: -4; SENP6 block: 83*; SENP1 inh: -4; SENP7 inh: 9; Platelet DG rel: -2; SENP8 block-2: 51*

How did N#CC1=C2SCN(Cc3ccco3)CN2C(=O)CC1c1c(F)cccc1Cl (stereo unspecified) do in these assays?
SENP8 block-1: 36*; SENP6 block: 0; SENP1 inh: -9; SENP7 inh: 6; Platelet DG rel: -2; SENP8 block-2: 11

Results for O=C1C(NS(=O)(=O)c2cccs2)=C(N2CCN(c3ccccc3)CC2)C(=O)c2ccccc21 ?
SENP8 block-1: 69*; SENP6 block: 9; SENP1 inh: 1; SENP7 inh: 11; Platelet DG rel: 0; SENP8 block-2: 5

How did CCOc1ccc(S(=O)(=O)NCCC(=O)N2CCCN(C)CC2)cc1 do in these assays?
SENP8 block-1: 11; SENP6 block: -5; SENP1 inh: 2; SENP7 inh: 13; Platelet DG rel: 51*; SENP8 block-2: -6

What do the screens show for `COc1ccc(NC(=O)c2cccc(S(=O)(=O)NCc3ccccc3)c2)cc1S(N)(=O)=O`?
SENP8 block-1: 8; SENP6 block: 17; SENP1 inh: 1; SENP7 inh: -4; SENP8 block-2: 7

How did CCN(CC)c1ccc2cc(-c3nc4ccccc4[nH]3)c(=O)oc2c1 do in these assays?
SENP8 block-1: -322; SENP6 block: 69*; SENP1 inh: -21; SENP7 inh: 95*; Platelet DG rel: 9; SENP8 block-2: 51*

High-throughput results deposited in PubChem BioAssay by several laboratories.
